According to the M2OR odorant receptor database:

Legend:
Settings in all cases: stereoisomer not certain
OR6C65 (Homo sapiens) = target: T1, OR6C65 (Homo sapiens) (UniProt A6NJZ3)
T1 sequence (whole entry): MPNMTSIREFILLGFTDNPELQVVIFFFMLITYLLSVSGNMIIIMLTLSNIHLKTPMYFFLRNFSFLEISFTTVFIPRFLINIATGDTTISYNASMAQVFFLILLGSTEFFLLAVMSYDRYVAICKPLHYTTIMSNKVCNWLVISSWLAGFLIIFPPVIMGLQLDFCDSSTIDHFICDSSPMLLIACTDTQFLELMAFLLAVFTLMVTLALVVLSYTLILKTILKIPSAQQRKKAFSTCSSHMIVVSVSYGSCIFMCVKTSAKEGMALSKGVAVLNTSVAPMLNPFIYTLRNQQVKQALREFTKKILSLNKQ
Outline: (§1)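 Whether a receptor–molecule pair is responsive (active) rests on the original authors' judgment that its measured signal was statistically different from baseline. Pairs without that judgment are non-responsive (inactive). Sources used varied assay methods, commonly transient luciferase assays in mammalian cell lines.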

OR6C68 (Homo sapiens) = target: T2, OR6C68 (Homo sapiens) (UniProt A6NDL8)
T2 sequence (whole entry): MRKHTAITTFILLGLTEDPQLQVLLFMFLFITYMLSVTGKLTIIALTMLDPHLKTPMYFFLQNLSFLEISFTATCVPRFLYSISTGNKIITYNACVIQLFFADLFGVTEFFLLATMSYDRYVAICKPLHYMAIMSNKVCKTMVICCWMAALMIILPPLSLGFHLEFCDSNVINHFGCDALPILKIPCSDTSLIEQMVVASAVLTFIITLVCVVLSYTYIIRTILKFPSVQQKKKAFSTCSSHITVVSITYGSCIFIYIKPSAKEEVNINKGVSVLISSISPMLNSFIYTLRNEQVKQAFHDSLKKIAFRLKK
Outline: as §1

OR6C70 (Homo sapiens) = target: T3, OR6C70 (Homo sapiens) (UniProt A6NIJ9)
T3 sequence (whole entry): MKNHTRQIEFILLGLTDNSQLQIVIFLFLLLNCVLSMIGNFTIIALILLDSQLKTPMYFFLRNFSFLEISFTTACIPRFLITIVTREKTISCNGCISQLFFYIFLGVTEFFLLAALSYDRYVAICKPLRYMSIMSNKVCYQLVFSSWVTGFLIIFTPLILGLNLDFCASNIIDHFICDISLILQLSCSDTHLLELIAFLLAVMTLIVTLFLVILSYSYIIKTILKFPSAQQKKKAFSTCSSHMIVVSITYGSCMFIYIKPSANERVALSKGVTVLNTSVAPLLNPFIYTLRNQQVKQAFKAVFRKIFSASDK
Outline: as §1

OR6C74 (Homo sapiens) = target: T4, OR6C74 (Homo sapiens) (UniProt A6NCV1)
T4 sequence (whole entry): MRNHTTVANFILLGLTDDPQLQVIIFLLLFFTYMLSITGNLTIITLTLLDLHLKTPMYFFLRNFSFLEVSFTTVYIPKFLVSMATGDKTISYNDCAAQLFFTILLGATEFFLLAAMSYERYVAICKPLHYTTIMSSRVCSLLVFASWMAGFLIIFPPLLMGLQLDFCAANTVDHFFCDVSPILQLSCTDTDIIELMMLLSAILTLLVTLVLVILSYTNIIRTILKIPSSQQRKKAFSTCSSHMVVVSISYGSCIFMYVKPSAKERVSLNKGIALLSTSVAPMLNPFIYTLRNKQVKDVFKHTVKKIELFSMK
Outline: as §1

OR6C75 (Homo sapiens) = target: T5, OR6C75 (Homo sapiens) (UniProt A6NL08)
T5 sequence (whole entry): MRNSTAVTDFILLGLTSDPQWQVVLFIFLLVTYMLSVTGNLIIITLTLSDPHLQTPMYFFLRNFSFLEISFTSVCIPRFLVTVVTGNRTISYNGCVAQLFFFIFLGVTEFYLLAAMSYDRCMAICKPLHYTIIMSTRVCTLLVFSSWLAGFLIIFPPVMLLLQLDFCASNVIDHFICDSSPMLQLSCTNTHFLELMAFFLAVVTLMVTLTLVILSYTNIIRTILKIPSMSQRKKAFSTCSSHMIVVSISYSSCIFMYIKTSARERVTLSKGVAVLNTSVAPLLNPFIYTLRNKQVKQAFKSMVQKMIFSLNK
Outline: as §1

OR6C76 (Homo sapiens) = target: T6, OR6C76 (Homo sapiens) (UniProt A6NM76)
T6 sequence (whole entry): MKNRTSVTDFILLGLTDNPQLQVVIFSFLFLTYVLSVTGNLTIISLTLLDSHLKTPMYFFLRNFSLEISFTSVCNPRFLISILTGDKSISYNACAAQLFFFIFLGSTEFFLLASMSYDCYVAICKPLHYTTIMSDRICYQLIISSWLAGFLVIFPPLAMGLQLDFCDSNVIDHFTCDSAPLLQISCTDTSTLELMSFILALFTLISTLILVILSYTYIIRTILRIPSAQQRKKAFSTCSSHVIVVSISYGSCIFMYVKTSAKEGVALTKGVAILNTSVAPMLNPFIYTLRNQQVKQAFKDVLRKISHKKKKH
Outline: as §1

OR6F1 (Homo sapiens) = target: T7, OR6F1 (Homo sapiens) (UniProt Q8NGZ6)
T7 sequence (whole entry): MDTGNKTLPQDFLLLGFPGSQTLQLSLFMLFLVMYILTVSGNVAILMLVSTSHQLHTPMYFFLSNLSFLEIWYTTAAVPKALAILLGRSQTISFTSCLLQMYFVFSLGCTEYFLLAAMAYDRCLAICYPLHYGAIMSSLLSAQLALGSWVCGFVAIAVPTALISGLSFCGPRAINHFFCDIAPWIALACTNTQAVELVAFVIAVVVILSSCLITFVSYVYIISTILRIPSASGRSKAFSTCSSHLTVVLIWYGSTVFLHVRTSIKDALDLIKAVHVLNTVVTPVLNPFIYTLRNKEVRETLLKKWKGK
Outline: as §1

OR6J1 (Homo sapiens) = target: T8, OR6J1 (Homo sapiens) (UniProt Q8NGC5)
T8 sequence (whole entry): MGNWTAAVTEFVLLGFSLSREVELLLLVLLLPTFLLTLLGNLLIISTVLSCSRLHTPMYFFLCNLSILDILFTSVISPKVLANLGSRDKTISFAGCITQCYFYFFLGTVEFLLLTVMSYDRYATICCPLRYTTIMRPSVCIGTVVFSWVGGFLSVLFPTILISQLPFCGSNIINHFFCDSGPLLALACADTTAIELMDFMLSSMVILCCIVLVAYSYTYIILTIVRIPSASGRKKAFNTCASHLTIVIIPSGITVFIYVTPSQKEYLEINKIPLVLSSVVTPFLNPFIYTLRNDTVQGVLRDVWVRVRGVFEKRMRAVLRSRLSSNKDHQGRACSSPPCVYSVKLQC
Outline: as §1

OR6K2 (Homo sapiens) = target: T9, OR6K2 (Homo sapiens) (UniProt Q8NGY2)
T9 sequence (whole entry): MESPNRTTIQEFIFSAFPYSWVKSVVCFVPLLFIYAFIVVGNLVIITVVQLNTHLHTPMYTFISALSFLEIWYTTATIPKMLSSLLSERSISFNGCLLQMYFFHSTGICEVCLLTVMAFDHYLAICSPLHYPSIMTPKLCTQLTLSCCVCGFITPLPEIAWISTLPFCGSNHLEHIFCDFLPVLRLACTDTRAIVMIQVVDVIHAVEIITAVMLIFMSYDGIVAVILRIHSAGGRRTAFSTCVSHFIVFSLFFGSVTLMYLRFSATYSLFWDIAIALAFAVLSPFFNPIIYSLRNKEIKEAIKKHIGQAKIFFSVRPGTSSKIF
Outline: as §1

OR6K3 (Homo sapiens) = target: T10, OR6K3 (Homo sapiens) (UniProt Q8NGY3)
T10 sequence (whole entry): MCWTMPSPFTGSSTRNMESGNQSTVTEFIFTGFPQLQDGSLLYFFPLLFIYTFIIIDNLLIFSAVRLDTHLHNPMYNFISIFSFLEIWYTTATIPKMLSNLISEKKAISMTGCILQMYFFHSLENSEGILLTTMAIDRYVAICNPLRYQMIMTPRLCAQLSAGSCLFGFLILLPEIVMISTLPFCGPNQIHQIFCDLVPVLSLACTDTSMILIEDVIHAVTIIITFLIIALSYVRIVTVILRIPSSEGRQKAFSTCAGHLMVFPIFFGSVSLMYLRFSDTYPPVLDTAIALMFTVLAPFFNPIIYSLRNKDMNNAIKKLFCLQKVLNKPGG
Outline: as §1

OR6K6 (Homo sapiens) = target: T11, OR6K6 (Homo sapiens) (UniProt Q8NGW6)
T11 sequence (whole entry): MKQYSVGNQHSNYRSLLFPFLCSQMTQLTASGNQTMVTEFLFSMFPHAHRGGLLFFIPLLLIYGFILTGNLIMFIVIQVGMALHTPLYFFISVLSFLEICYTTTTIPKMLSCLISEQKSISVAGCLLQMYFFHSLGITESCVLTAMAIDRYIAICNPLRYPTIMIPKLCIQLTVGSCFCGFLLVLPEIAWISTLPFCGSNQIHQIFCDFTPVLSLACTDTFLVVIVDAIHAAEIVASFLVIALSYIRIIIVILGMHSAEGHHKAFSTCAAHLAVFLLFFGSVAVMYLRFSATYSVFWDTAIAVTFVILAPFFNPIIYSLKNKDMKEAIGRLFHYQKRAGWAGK
Outline: as §1

OR6M1 (Homo sapiens) = target: T12, OR6M1 (Homo sapiens) (UniProt Q8NGM8)
T12 sequence (whole entry): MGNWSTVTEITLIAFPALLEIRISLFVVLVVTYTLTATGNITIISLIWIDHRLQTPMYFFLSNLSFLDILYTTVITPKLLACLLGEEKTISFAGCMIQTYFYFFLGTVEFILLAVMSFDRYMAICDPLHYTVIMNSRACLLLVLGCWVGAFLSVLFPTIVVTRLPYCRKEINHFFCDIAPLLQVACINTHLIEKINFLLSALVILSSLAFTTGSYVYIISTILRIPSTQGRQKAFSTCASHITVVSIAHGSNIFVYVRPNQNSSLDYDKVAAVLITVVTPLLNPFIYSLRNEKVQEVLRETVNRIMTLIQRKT
Outline: as §1

OR6N1 (Homo sapiens) = target: T13, OR6N1 (Homo sapiens) (UniProt Q8NGY5)
T13 sequence (whole entry): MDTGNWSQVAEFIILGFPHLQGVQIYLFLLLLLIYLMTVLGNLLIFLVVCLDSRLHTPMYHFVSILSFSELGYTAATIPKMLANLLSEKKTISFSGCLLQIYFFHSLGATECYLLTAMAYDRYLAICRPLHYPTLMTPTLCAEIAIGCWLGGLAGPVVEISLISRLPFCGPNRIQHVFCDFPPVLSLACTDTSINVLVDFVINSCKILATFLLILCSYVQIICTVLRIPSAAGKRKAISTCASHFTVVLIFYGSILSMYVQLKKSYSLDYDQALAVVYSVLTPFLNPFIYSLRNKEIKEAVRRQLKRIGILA
Outline: as §1

OR6N2 (Homo sapiens) = target: T14, OR6N2 (Homo sapiens) (UniProt Q8NGY6)
T14 sequence (whole entry): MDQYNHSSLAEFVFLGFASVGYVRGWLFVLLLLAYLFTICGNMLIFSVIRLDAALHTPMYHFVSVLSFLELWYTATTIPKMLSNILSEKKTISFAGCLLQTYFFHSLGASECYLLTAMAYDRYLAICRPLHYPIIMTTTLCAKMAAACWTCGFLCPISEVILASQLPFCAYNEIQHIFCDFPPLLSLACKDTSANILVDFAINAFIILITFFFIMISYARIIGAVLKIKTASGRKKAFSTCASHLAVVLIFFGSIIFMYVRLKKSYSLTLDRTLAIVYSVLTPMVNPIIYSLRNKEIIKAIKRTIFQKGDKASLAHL
Outline: as §1

OR6P1 (Homo sapiens) = target: T15, OR6P1 (Homo sapiens) (UniProt Q8NGX9)
T15 sequence (whole entry): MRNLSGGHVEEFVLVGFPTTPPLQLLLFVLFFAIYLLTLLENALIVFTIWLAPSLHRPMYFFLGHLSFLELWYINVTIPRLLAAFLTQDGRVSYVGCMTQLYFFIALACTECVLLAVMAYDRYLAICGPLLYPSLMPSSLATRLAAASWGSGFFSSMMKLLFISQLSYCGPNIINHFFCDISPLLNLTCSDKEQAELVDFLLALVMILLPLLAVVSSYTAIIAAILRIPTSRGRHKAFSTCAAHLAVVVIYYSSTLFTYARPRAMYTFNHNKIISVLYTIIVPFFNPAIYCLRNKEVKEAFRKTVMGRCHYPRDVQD
Outline: as §1

OR6Q1 (Homo sapiens) = target: T16, OR6Q1 (Homo sapiens) (UniProt Q8NGQ2)
T16 sequence (whole entry): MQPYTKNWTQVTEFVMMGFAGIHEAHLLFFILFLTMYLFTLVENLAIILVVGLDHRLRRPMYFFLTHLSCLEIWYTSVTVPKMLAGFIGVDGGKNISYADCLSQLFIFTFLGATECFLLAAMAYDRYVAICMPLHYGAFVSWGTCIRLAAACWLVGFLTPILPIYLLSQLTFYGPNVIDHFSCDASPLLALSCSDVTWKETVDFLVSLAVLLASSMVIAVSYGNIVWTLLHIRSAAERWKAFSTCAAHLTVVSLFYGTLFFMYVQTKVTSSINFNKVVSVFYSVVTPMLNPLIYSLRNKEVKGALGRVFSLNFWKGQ
Outline: as §1

Measured: odorant receptor agonist call;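 also: active if original authors judged signal statistically different from baseline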

CCCCC(S)C(C)CO (stereo unspecified)
inactive: all assays above
